ChEMBL document CHEMBL1158641, “Total synthesis of (+/-)-elegansidiol, (+/-)-farnesiferol B, and (+/-)-farnesiferol D” (2010)
Activity calls are given as the source filed them. The calls are words filed in the database; no cut-off is given here.

Experiments:
[1] = tested on: SK-N-SH; assay: Cytotoxicity against human SK-N-SH cells after 48 hrs by SRB assay; type: functional
Outline: (§1)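 Compounds tested at […], triplicate wells, 48 h continuous exposure. SRB staining (0.4% in 1% acetic acid, 20 min RT), dye eluted with 10 mM trizma base, absorbance 540 nm (690 nm reference). GI50 from net-growth formula; experiments repeated three times.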

[2] = tested on: A549; assay: Cytotoxicity against human A549 cells after 48 hrs by SRB assay; type: functional; outline: as §1

C=C1CC[C@@H](O)C(C)(C)[C@@H]1CCC(C)=CCOc1ccc2ccc(=O)oc2c1 (mixture of isomers)
GI50 [1]: inactive
LC50 [1]: inactive
GI50 ([2]; A549, 48 h): 25 µM
LC50 ([2]; A549, 48 h): 46 µM

C=C1CC[C@H](O)C(C)(C)[C@@H]1CCC(C)=CCOc1ccc2ccc(=O)oc2c1 (mixture of isomers)
GI50 [1]: inactive
LC50 [1]: inactive
GI50 [2]: inactive
LC50 [2]: inactive

C=C1CC[C@H](O)C(C)(C)[C@@H]1CC/C(C)=C/CO (racemic)
GI50 [1]: inactive
LC50 [1]: inactive
GI50 [2]: inactive
LC50 [2]: inactive

COC(=O)Nc1nc2cc(C(=O)c3cccs3)ccc2[nH]1 [NOCODAZOLE]
GI50 [1]: 0.65 µM
GI50 ([2]; A549, 48 h): 0.5 µM
